The results in this text go back to ChEMBL document CHEMBL3739420, “Benzoxazolone Carboxamides as Potent Acid Ceramidase Inhibitors: Synthesis and Structure-Activity Relationship (SAR) Studies” (J Med Chem, 2015).

Data set [1] addresses T1, Acid ceramidase (Homo sapiens) (UniProt Q13510).
T1 sequence (whole entry): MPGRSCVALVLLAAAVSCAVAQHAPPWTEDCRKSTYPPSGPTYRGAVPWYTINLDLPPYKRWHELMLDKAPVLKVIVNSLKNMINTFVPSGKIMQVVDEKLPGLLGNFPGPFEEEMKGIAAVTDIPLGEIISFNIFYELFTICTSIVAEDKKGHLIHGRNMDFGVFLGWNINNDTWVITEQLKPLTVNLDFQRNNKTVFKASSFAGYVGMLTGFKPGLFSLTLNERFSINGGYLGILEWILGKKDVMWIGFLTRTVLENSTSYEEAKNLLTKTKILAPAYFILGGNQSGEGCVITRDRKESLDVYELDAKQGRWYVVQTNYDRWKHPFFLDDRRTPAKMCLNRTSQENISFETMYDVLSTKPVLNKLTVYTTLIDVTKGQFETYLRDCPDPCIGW
The experiment in a line: Inhibition of recombinant human acid ceramidase expressed in HEK293 cells at 5 uM using N-[(1S,2R)-2-hydroxy-1-(hydroxymethyl)-4-(2-oxochromen-7-yl)-oxybutyl]dodecanamide substrate preincubated for 10 mins. Format: cell-based.

Data set [2] can be described thus: Stability in 1 % DMSO containing phosphate-buffered solution assessed as half life at 10 uM at pH 7.4 under shaking by UPLC method. Conditions: for t1/2: buffer, pH 7.4, 10 µM; for half-life at 10 µM: phosphate-buffered solution, pH 7.4. Format: physicochemical. In short, it runs like this:
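Compound incubated at 10 μM in PBS pH 7.4; half-life derived by fitting the decay profile.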

The next data set addresses T2, Acid ceramidase (Homo sapiens, UniProt Q13510).
T2 sequence (Q13510 whole entry): T1 sequence (whole entry)
As to the kind of experiment: Inhibition of recombinant human acid ceramidase expressed in HEK293 cells using N-[(1S,2R)-2-hydroxy-1-(hydroxymethyl)-4-(2-oxochromen-7-yl)-oxybutyl]dodecanamide substrate preincubated for 10 mins. Format: cell-based. The procedure, abridged: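 AC-enriched lysosomal lysate from HEK293 cells stably expressing human AC, preincubated 10 min with compound. Coumarin-linked dodecanamide substrate then added at 5 μM final and incubated 3 h at 37 °C. Reaction stopped with MeOH, then NaIO4 at pH 10.6 for 2 h at 37 °C in the dark; umbelliferone fluorescence read at 355/460 nm. IC50 from nonlinear regression; mean of ≥2 determinations.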

Data set [3] relates to Mus musculus. As to the kind of experiment: Inhibition of acid ceramidase in C57BL/6 mouse cerebral cortex assessed as changes in sphingolipid level at 10 mg/kg, ip by LC-MS method. Format: functional, organism-based.
The test system of data set [4] is Mus musculus. The experiment in a line: Inhibition of acid ceramidase in C57BL/6 mouse cerebral cortex at 10 mg/kg, ip after 24 hrs by bicinchoninic acid based protein assay. The class given is functional, organism-based. In short, it runs like this:
(§1)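 Male C57BL/6 mice dosed ip at 10 mg/kg in 15% PEG/15% Tween-80/70% saline; lung and cerebral cortex collected 30 min–24 h after dosing. Lysosomal extracts were prepared by sonication and differential centrifugation, then incubated at pH 4.5 with 50 μM C12-ceramide for 1 h at 37 °C. Lauric acid product measured by UPLC–MS with an internal standard; activity expressed as % of vehicle; n = 6.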

Data set [5] deals with Mus musculus. The experiment in a line: Inhibition of acid ceramidase in C57BL/6 mouse lung assessed as decrease in sphingosine-1-phosphate level at 10 mg/kg, ip after 3 hrs by LC-MS method. Format: functional, organism-based.
Data set [6] deals with Mus musculus. The experiment in a line: Inhibition of acid ceramidase in C57BL/6 mouse lung assessed as increase in ceramide level at 10 mg/kg, ip upto 6 hrs by LC-MS method. The class given is functional, organism-based.
The subject of data set [7] is Mus musculus. As to the kind of experiment: Inhibition of acid ceramidase in C57BL/6 mouse lung assessed as decrease in sphingosine level at 10 mg/kg, ip after 3 hrs by LC-MS method. The class given is functional, organism-based.
The subject of data set [8] is Mus musculus. As to the kind of experiment: Inhibition of acid ceramidase in C57BL/6 mouse lung at 10 mg/kg, ip after 24 hrs by bicinchoninic acid based protein assay. The class given is functional, organism-based. The procedure, abridged:
as §1

Data set [9] has as its system Mus musculus. As to the kind of experiment: Inhibition of acid ceramidase in C57BL/6 mouse lung assessed as increase in dihydroceramide level at 10 mg/kg, ip upto 6 hrs by LC-MS method. The class given is functional, organism-based.
Data set [10] can be described thus: Chemical stability in AC assay buffer at 10 uM at pH 4.5 under shaking by UPLC method. Format: physicochemical. The following applies: pH 4.5, 10 µM.

Active and inactive are the calls of the source. No cut-off for these calls is given here.

For `CN(CCNC(=O)n1c(=O)oc2ccccc21)Cc1ccccc1`, in [1], the inhibition result is “inactive”.

Regarding `O=C(NCCCCc1ccccc1)n1c(=O)oc2ccccc21`, in data set [2], the t1/2 stood at 0.75 h.

Turning to `O=C(NCCCCc1ccccc1)n1c(=O)oc2cccc(Br)c21`, at Acid ceramidase (hek293), the IC50 result is “ND(Unstable)”.

As for `O=C(NCCCCc1ccccc1)n1c(=O)oc2cc(-c3ccccc3)ccc21`, in [2], the half-life at 10 µM was greater than 5 h.

For the compound `O=C(NCCc1ccccc1)n1c(=O)oc2ccccc21`, the IC50 at Acid ceramidase (read-out: IC50) turned out to be 0.121 µM.

Consider `O=C(NCCSCc1ccccc1)n1c(=O)oc2ccccc21`, for which, at Acid ceramidase (read-out: IC50), the IC50 is 0.065 µM.

Take `O=C(NCCCCc1ccccc1)n1c(=O)oc2cc(Cl)ccc21`: the inhibition entry with Mus musculus [3] is “inactive”. Also, the inhibition entry in the data set with Mus musculus [4], with Mus musculus [5], with Mus musculus [6], in the data set with Mus musculus [7], with Mus musculus [8] and with Mus musculus [9] was “Active” in each case. Moreover, in data set [2], the half-life at 10 µM came to 0.967 h. The Stability entry in data set [10] is “Stable”.

In the case of `O=C(NCCCCc1cccs1)n1c(=O)oc2ccccc21`, the IC50 on Acid ceramidase (read-out: IC50) is 0.037 µM.

For `O=C(NCCCCc1ccccc1)n1c(=O)oc2cc(Br)ccc21`, on Acid ceramidase (hek293, read-out: IC50), the 50% inhibitory concentration (IC50) came out at 0.031 µM. For the same compound, in data set [2], the t1/2 was 0.4 h.

Consider `O=C(NCCCCc1ccccc1)n1c(=O)oc2ccc(F)cc21`, for which the IC50 on Acid ceramidase (read-out: IC50) was found to be 0.012 µM.

As for `O=C(c1ccccc1)c1ccc2c(c1)oc(=O)n2C(=O)NCCCCc1ccccc1`, the half-life at 10 µM in data set [2] is 1.63 h. The Stability result in data set [10] is “Stable”.

As to `O=C(NCCCCc1ccccc1)n1c(=O)oc2cccc(-c3ccccc3)c21`, the half-life at 10 µM in data set [2] turned out to be 0.117 h.

As for `Cc1ccc(CCCCNC(=O)n2c(=O)oc3ccccc32)cc1`, the 50% inhibitory concentration (IC50) at Acid ceramidase (read-out: IC50) amounted to 0.025 µM.

Take `O=C(NCCCCc1ccccc1)n1c(=O)oc2cc([N+](=O)[O-])ccc21`: the Stability result in data set [10] is on record as “Stable”.

Consider `O=C(NCCCCc1ccccc1)n1c(=O)oc2ccc([N+](=O)[O-])cc21`, for which the Stability result in data set [10] is “Stable”.

With `O=C(NCCCCc1ccccc1)n1c(=O)oc2ccc(-c3ccc(F)cc3)cc21`, the half-life at 10 µM in data set [2] was greater than 5 h.

For `O=C(NCCCCc1ccc2ccccc2c1)n1c(=O)oc2ccccc21`, the concentration for half-maximal inhibition (IC50) at Acid ceramidase (read-out: IC50) was 0.071 µM.

In the case of `O=C(NCCCCc1ccccc1)n1c(=O)oc2ccc(C(F)(F)F)cc21`, the IC50 on Acid ceramidase (read-out: IC50) amounted to 0.018 µM.

Turning to `O=C(NCCCCc1ccccc1)n1c(=O)oc2ccc(Cl)cc21`, on Acid ceramidase (read-out: IC50), the half-inhibitory concentration (IC50) came to 0.015 µM.

On to `COc1ccc(-c2ccc3c(c2)oc(=O)n3C(=O)NCCCCc2ccccc2)cc1`, for which the half-life at 10 µM in [2] came out at 2.2 h.

For the compound `O=C(c1ccccc1)c1ccc2oc(=O)n(C(=O)NCCCCc3ccccc3)c2c1`, at Acid ceramidase (read-out: IC50), the half-inhibitory concentration (IC50) worked out at 0.024 µM.

As to `O=C(NCCCCc1ccc([N+](=O)[O-])cc1)n1c(=O)oc2ccccc21`, on Acid ceramidase (read-out: IC50), the IC50 came out at 0.312 µM.

As to `COc1ccc(-c2ccc3oc(=O)n(C(=O)NCCCCc4ccccc4)c3c2)cc1`, at Acid ceramidase (read-out: IC50), the IC50 amounted to 0.067 µM. For the same compound, in data set [2], the half-life at 10 µM turned out to be 2.93 h.

Regarding `O=C(NCCCCc1ccccc1)n1c(=O)oc2cc(Cl)c(Cl)cc21`, in data set [2], the half-life at 10 µM stood at 0.917 h.

As to `Cc1cccc2oc(=O)n(C(=O)NCCCCc3ccccc3)c12`, the IC50 entry on Acid ceramidase (hek293) is recorded as “ND(Unstable)”.

For `O=C(NCCOCc1ccccc1)n1c(=O)oc2ccccc21`, the IC50 on Acid ceramidase (read-out: IC50) came to 0.649 µM.

Consider `O=C(NCCCCc1ccccc1)n1c(=O)oc2c(-c3ccccc3)cccc21`, for which, in [2], the half-life at 10 µM is greater than 5 h.

With `O=C(NCCCCCCc1ccccc1)n1c(=O)oc2ccccc21`, the 50% inhibitory concentration (IC50) on Acid ceramidase (read-out: IC50) came out at 0.051 µM.

Consider `O=C(NCCCCc1ccccc1)n1c(=O)oc2cc(F)ccc21`, for which, at Acid ceramidase (read-out: IC50), the IC50 stood at 0.031 µM.

Take `O=C(c1ccc(Cl)cc1)c1ccc2c(c1)oc(=O)n2C(=O)NCCCCc1ccccc1`: in data set [2], the half-life at 10 µM came to 4.57 h. The Stability entry in data set [10] is reported as “Stable”.

`O=C(NCCCCc1ccccc1)n1c(=O)oc2cc(-c3ccc(F)cc3)ccc21`: the half-life at 10 µM in data set [2] was greater than 5 h.

On to `O=C(NCCCCc1ccccc1)n1c(=O)oc2ccc(-c3ccccc3)cc21`, for which the IC50 at Acid ceramidase (read-out: IC50) stood at 0.042 µM. The half-life at 10 µM in data set [2] was determined as 4.93 h. The Stability entry in data set [10] is given as “Stable”.

By IC50 is commonly meant the concentration at which inhibition is half-maximal. The term half-life denotes the time in which the quantity being followed falls by half.
